Here are results for one compound from ChEMBL document CHEMBL2150886, “Synthesis of [3β-acetoxy-urs-12-en-28-oyl]-1-monoglyceride and investigation on its anti tumor effects against BGC-823” (Bioorg Med Chem, 2011).

Series [1] deals with Mus musculus. In words: Toxicity in human BGC823 cells xenografted nude mouse assessed as body weight changes at 6 mg/kg, iv treated 3 times on day 1, day 4 and day 7 post tumor implant (reference value: 20.79 +/- 1.29 grams). The note with it: in vivo. The series is classed as organism-based, BGC-823. More on the design: dose 6 mg/kg, route intravenous. The method in brief:
(§1)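 Nude mice (male, 5 weeks, 18–22 g) carried subcutaneous BGC-823 xenografts from 1 × 10⁷ cells. Dosing started at about 200 mm³ tumour volume, with eight mice per group. Each dose was 0.2 mL given iv; the saline control received 0.9% saline. Body weight was recorded on days 1, 4, 7, 10, 13 and 16 of treatment and reported as mean ± SD, n = 8.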
Background: Xenograft models place foreign cells or tissue in a host animal.

In series [2] the test system is Mus musculus. In words: Toxicity in human BGC823 cells xenografted nude mouse assessed as body weight changes at 6 mg/kg, iv treated 4 times on day 1, 4, 7 and 10 post tumor implant (reference value: 20.54 +/- 1.45 grams). More on the design: dose 6 mg/kg, route intravenous. The note with it: in vivo. The series is classed as organism-based, BGC-823. The method in brief: as §1

The subject of series [3] is Mus musculus. In words: Toxicity in human BGC823 cells xenografted nude mouse assessed as body weight changes at 6 mg/kg, iv treated 5 times on day 1, 4, 7, 10 and day 13 post tumor implant (reference value: 20.21 +/- 1.83 grams). The series is classed as organism-based, BGC-823. On the set-up: dose 6 mg/kg, route intravenous. The conditions noted are these: in vivo. A digest of the protocol: as §1

For series [4], the system named is Mus musculus. In words: Toxicity in human BGC823 cells xenografted nude mouse assessed as body weight changes at 6 mg/kg, iv treated […] on day 1, 4, 7, 10, 13 and day 16 post tumor implant (reference value: 20.12 +/- 1.52 grams). The class given is organism-based, BGC-823. On the set-up: dose 6 mg/kg, route intravenous. The conditions noted are these: in vivo.

Series [5] concerns Mus musculus. In words: Toxicity in human BGC823 cells xenografted nude mouse assessed as body weight changes at 30 mg/kg, iv treated 2 times on day 1 and day 4 post tumor implant (reference value: 20.58 +/- 1.35 grams). The series is classed as organism-based, BGC-823. On the set-up: dose 30 mg/kg, route intravenous. The conditions noted are these: in vivo. The method in brief: as §1

Series [6] concerns BGC-823. In words: Induction of cell shrinkage in human BGC823 cells at 30 uM incubated for 48 hrs by MTT assay. The series is classed as functional, cell-based. A general note: Formazan colour is commonly taken as a measure of viable cells.
Series [7] concerns BGC-823. In words: Cytotoxicity against human BGC823 cells by MTT assay. The class given is functional, cell-based. A digest of the protocol:
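Cells were grown in RPMI-1640 with 10% heat-inactivated FCS at 37 °C under 5% CO₂, seeded at 5 × 10³ per well and left 24 h. Compounds in DMSO were diluted in medium to 0.5% final DMSO; controls received 0.5% DMSO. Exposure was 24–72 h, followed by MTT for 4 h, formazan dissolved in DMSO, and A570. Six wells per sample; IC₅₀ taken at 50% inhibition; ≥3 repeats.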

The subject of series [8] is BGC-823. In words: Cell cycle arrest in human BGC823 cells assessed as accumulation of cells at subG0/G1 phase at 40 uM incubated by propidium iodide staining based flow cytometry (Rvb= 0.66%). The class given is functional. The note with it: TDE = time-dependent effect. The method in brief: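 BGC-823 cells were exposed to 20 µM for 24, 48 or 72 h, or to 10, 20 or 40 µM for 48 h. About 10⁶ cells were harvested and stained with propidium iodide using a cell cycle kit, then analysed by flow cytometry. Percentages were read for sub-G0/G1, G0/G1, S and G2/M. Each experiment was run at least three times; mean ± SD.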
A general note: A flow cytometer gives signals particle by particle.

The subject of series [9] is BGC-823. In words: Induction of apoptosis in human BGC823 cells assessed as viable cell population at 10 uM by annexinV/propidium iodide staining (reference value: 95.5%). The series is classed as functional.
Series [10] relates to BGC-823. In words: Induction of apoptosis in human BGC823 cells assessed as late apoptotic cell population at 10 uM by annexinV/propidium iodide staining (reference value: 2.1%). The class given is functional.
Series [11] deals with BGC-823. In words: Induction of apoptosis in human BGC823 cells assessed as viable cell population at 20 uM by annexinV/propidium iodide staining (reference value: 95.5%). The series is classed as functional.
The subject of series [12] is BGC-823. In words: Induction of apoptosis in human BGC823 cells assessed as early apoptotic cell population at 20 uM by annexinV/propidium iodide staining (reference value: 1.9%). The class given is functional.
Series [13] relates to BGC-823. In words: Induction of apoptosis in human BGC823 cells assessed as viable cell population at 30 uM by annexinV/propidium iodide staining (reference value: 95.5%). The class given is functional.
In series [14] the test system is BGC-823. In words: Induction of apoptosis in human BGC823 cells assessed as early apoptotic cell population at 30 uM by annexinV/propidium iodide staining (reference value: 1.9%). The class given is functional.
The test system of series [15] is BGC-823. In words: Induction of apoptosis in human BGC823 cells assessed as viable cell population at 40 uM by annexinV/propidium iodide staining (reference value: 95.5%). The class given is functional.
Series [16] concerns BGC-823. In words: Induction of apoptosis in human BGC823 cells assessed as early apoptotic cell population at 40 uM by annexinV/propidium iodide staining (reference value: 1.9%). The class given is functional.
In series [17] the test system is BGC-823. In words: Induction of apoptosis in human BGC823 cells assessed as late apoptotic cell population at 40 uM by annexinV/propidium iodide staining (reference value: 2.1%). The series is classed as functional.
The test system of series [18] is BGC-823. In words: Induction of apoptosis in human BGC823 cells assessed as necrotic damaged cell population at 40 uM by annexinV/propidium iodide staining (reference value: 0.5%. The series is classed as functional.
In series [19] the test system is BGC-823. In words: Induction of apoptosis in human BGC823 cells assessed as increase in caspase 3 activity at 20 uM incubated for 48 hrs relative to untreated control. The class given is functional. The method in brief:
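BGC-823 cells were exposed to 0, 10 or 20 µM for 48 h, detached with trypsin/EDTA and washed in cold PBS. About 10⁶ cells were lysed, and the lysate was incubated 1 h with Ac-DEVD-pNA, with cleavage read at 405 nm. Activity was normalised to Bradford protein and expressed relative to the untreated control. Mean ± SD of three independent experiments.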

The subject of series [20] is BGC-823. In words: Reduction in survivin protein expression in human BGC823 cells at 20 uM incubated for 48 hrs by Western blotting. The class given is functional. A digest of the protocol:
(§2)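 BGC-823 cells were treated with 10, 20 or 40 µM for 48 h, detached with trypsin/EDTA, and more than 10⁶ cells were lysed. Protein was quantified by Bradford, and 150–200 µg per lane was run on 12.5% SDS-PAGE and transferred to PVDF. Antibodies: Survivin 1:1000, Bcl-2 1:200, β-actin 1:1000; HRP secondary 1 h; ECL detection. Expression was quantified relative to control.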

In series [21] the test system is BGC-823. In words: Reduction in BCL-2 protein expression in human BGC823 cells at 1o to 40 uM incubated for 48 hrs by Western blotting. The series is classed as functional, cell-based. The method in brief: as §2
For series [22], the system named is BGC-823. In words: Reduction in survivin protein expression in human BGC823 cells incubated for 48 hrs by Western blotting. The series is classed as functional, cell-based. A digest of the protocol: as §2
Series [23] concerns BGC-823. In words: Antitumor activity against human BGC823 cells xenografted in nude mouse assessed as reduction in tumor volume at 6 mg/kg, iv dosed 5 times. The class given is functional. On the set-up: scale not given: the % may be the effect or the level left. A digest of the protocol:
(§3)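 Male nude mice (5 weeks, 18–22 g) inoculated subcutaneously with 1 × 10⁷ BGC-823 cells. At about 200 mm³ tumours, animals were randomised into four groups of eight. Each received 0.2 mL iv by tail vein; controls got 0.9% saline. Tumour volume was measured daily as 0.5 × length × width²; tumours were weighed at the end. Values are mean ± SD, n = 8.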

For series [24], the system named is BGC-823. In words: Antitumor activity against human BGC823 cells xenografted in nude mouse assessed as reduction in tumor volume at 30 mg/kg, iv dosed 5 times. The series is classed as functional. On the set-up: scale not given: the % may be the effect or the level left. The method in brief: as §3

The source made the active and inactive calls. The rule behind the calls is not given here.

A word on the IC50: it is the concentration at which inhibition is half-maximal. `CC(=O)O[C@H]1CC[C@]2(C)[C@H]3CC=C4[C@@H]5[C@@H](C)[C@H](C)CC[C@]5(C(=O)OCC(O)CO)CC[C@@]4(C)[C@]3(C)CC[C@H]2C1(C)C` (some centres undefined): the Activity in series [1] was 20.13 g; in series [2], 20.03 g; in series [3], 20.07 g; in series [4] it was 20.09 g; in [5] it was 19.61 g; in series [8], “tde”. Also, the Activity in series [9] was 92.7%; in series [10], 2.6%; in [11], 72.2%; in series [12], 19.4%; in [13] it was 19.4%; in series [14] it was 45.1%. The Activity in series [15] was 2%; in series [16], 7.4%; in [17], 89.5%; in series [18], 2.3%; in series [20] it was 43.1%; in series [22], “Dose-dependent effect”. Further, the Activity was 29.3% in series [23] and 41.9% in series [24]. For the same compound, the result in series [6] and in series [21] was Active. In [7], the IC50 stood at 15.7 µM. For the same compound, the “fold change (FC)” value in series [19] was determined as 3.65.
